CHOP UPR activ: activators of apoptotic arm of unfolded protein response (CHOP). CHO-CHOP luciferase reporter, UPR activation, luminescence; percent of tunicamycin response over DMSO baseline. activation, % at 10 µM. 330,000 compounds, 0.34% hits;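 active = at 10 µM dose, activation of 40% or more, normalized to positive control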;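 also: 100% = tunicamycin at 10 µg/mL and 0% = DMSO alone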
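Material: CHO-CHOP cells, stable luciferase reporter of PERK-eIF2a-CHOP signalling; quantity: 500 reporter cells seeded per well; buffer or medium: F12 medium containing 10% fetal bovine serum; compound: one dose, 10 µM in 0.5% DMSO; incubation: 6 h compound treatment, 37 °C; measured by: Steady-Glo luciferase luminescence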
SKKanGAS inh: inhibitors of SKKanGAS S. pyogenes growth in kanamycin (SK-promoter or general growth effect); inhibition, % at 7.5 µM; BacTiter-Glo, 6 h; 300,000 compounds, 1.3% hits;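 active = mean replicate score, as percent of positive control median, at least 50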;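 also: strain carries kanamycin resistance gene driven by streptokinase promoter and grows in 40 µg/ml kanamycin; loss of luminescence reflects streptokinase promoter inhibition or plain growth inhibition; 0% = median of DMSO wells and 100% = positive control at its reference dose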
CSC inhib: blocks cancer stem cells; cancer stem cell-like cells viability, luminescence; inhibition, % at 7.5 µM; 300,000 compounds, 1.1% hits; in the data active = inhibition above about 75%; tested in HMLE shEcad cells
UPR XBP1 act: activators of adaptive arm of unfolded protein response (XBP1). CHO-XBP1 luciferase reporter, IRE1-XBP1 UPR activation, luminescence; percent of tunicamycin response, DMSO as zero. activation, % at 20 µM. 330,000 compounds, 0.33% hits. AID 463104;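 active = versus positive control, 20 µM dose yields 30% or more activation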;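 also: 100% = tunicamycin at 10 µg/mL and 0% = DMSO only wells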
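assay system = CHO-XBP1 luciferase reporter cells | amount = 1000 cells/well | buffer or medium = F12 plus 10% FBS | compound dosing = single point, 20 µM final compound, 1% DMSO | incubation = 16-18 h cell attachment at 37 °C, then 6 h compound exposure | detection = Steady-Glo luminescence read | controls = tunicamycin 10 µg/mL and vehicle-only wells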
Mdm2-MdmX inh: human Mdm2/MdmX binding inhibition. O15151+Q00987. SaOS-2 split-luciferase Mdm2/MdmX complementation, luminescence. inhibition, % at 8 µM. 330,000 compounds, 3% hits. AID 485346;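 active = inhibition of at least 50% at 8 µM in the primary screen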
Target sequence (O15151 whole entry, looked up): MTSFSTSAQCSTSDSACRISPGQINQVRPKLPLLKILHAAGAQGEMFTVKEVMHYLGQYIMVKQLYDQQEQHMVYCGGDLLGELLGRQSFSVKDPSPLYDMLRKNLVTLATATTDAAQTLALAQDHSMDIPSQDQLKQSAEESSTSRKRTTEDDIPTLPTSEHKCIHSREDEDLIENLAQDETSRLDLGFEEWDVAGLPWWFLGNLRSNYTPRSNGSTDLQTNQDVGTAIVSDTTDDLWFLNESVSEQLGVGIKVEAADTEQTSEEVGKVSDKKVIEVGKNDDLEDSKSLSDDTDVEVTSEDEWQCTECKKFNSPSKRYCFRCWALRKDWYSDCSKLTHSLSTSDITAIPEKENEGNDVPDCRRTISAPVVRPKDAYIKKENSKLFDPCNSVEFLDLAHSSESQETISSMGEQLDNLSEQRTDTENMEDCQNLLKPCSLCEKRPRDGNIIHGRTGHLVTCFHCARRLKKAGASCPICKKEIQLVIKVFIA
Target sequence (Q00987 whole entry, looked up): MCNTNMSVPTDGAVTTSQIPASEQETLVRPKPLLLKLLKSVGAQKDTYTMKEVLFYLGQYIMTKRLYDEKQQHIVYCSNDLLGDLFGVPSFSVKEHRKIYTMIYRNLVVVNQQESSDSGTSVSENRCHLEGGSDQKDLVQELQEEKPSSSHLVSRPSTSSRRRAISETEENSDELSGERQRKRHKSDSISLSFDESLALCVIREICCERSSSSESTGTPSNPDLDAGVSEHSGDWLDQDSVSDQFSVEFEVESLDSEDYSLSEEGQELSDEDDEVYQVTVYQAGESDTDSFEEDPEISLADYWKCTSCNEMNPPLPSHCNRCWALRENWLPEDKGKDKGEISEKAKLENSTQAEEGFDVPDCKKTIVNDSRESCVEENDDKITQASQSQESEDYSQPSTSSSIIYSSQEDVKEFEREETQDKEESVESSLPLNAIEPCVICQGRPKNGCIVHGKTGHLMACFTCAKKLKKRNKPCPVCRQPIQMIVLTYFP
Beta apoptosis: blocks beta cell apoptosis; INS-1E cytokine-induced death, ATP luminescence, 48 h; percent of positive-control rescue, neutral wells zero; protection from apoptosis, % (test concentration not listed); 300,000 compounds, 0.8% hits; AID 435005;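 active = Every replicate reaches about 75%, or at least half do and their mean reaches it too, limit read from the data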;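 also: 0% = cytokine-treated negative control wells and 100% = positive control rescue; higher means more ATP so stronger rescue from cytokine killing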
Mdm2-MdmX conf: confirmation of human Mdm2/MdmX interaction inhibitors; shares compounds with Mdm2-MdmX inh; Mdm2-MdmX binding, luminescent assay; inhibition, % at 8 µM; 10,000 compounds, 55% hits; in the data active = inhibition above about 40%
Full FLuc ctr: full-length luciferase inhibition in Mdm2/MdmX counter-screen | shares compounds with Mdm2-MdmX inh | SaOS-2 full-length luciferase counterscreen, luminescence | inhibition, % at 8 µM | 6,200 compounds, 77% hits | AID 504607;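 active = mean inhibition at 8 µM reaching about 37%, which flags the compound as non-specific, limit read from the data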;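 also: p53-null SaOS-2 cells with luciferase driven by a doxycycline-inducible promoter; compound on cells about two nights before reading with doxycycline added after day one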
An asterisk follows results filed as active; · = no result given. The list is not random: actives were taken first. Their share in the collection is about 4.8%.

SMILES | CHOP UPR activ | SKKanGAS inh | CSC inhib | UPR XBP1 act | Mdm2-MdmX inh | Beta apoptosis | Mdm2-MdmX conf | Full FLuc ctr
CC(C)(C)C(=O)/C=c1\s/c(=C\c2ccc(-c3ccc([N+](=O)[O-])cc3)o2)c(=O)n1CC(=O)NC(N)=O | 3 | 19 | -6 | 10 | 68* | 2 | 58* | 54*
Cc1cccc(CS(=O)(=O)c2ncc(CO)n2C)c1 | 1 | -4 | -1 | 4 | 12 | -4 | · | ·
C[C@@H](C(=O)OCC(=O)c1ccc(F)c(F)c1)N1C(=O)C2CCCCC2C1=O (stereo partly drawn) | 0 | · | -18 | -1 | 13 | -12 | · | ·
Cc1c(NC(=O)CSc2nc(N)cc(N)n2)c(=O)n(-c2ccccc2)n1C | -1 | · | -13 | 0 | 1 | -5 | · | ·
C[C@@]12C(=O)Nc3ccc(F)cc3C(=O)N1[C@H]1c3ccccc3OC[C@@H]1[C@@H]2c1ccccc1 | 0 | · | 21 | 1 | -11 | 3 | · | ·
COc1cc(/C=C2/C(=N)N3C(=NC2=O)SN=C3S(C)(=O)=O)ccc1OS(=O)(=O)c1ccc(C)cc1 | 3 | 28 | 52 | -1 | 2 | -4 | · | ·
O=C(NNC(=O)c1cccc2ccccc12)c1ccccc1O | -1 | 19 | 12 | -2 | 52* | 69 | 42* | 60*
O=[N+]([O-])c1ccc(COc2ccc(-c3[nH]ncc3-c3ccc(Cl)cc3)c(O)c2)cc1 | 2 | 95* | 82* | 0 | 82* | 17 | 51* | 43*
CCOc1ccc(S(=O)(=O)N(CC)CC(=O)NCc2ccncc2)cc1 | 0 | -4 | -10 | -5 | -25 | -5 | · | ·
CN(CC(=O)Nc1ccc(Cl)cc1)C(=O)C1CCCC1 | 0 | · | · | 2 | 2 | · | · | ·
COc1cc(/C=C2\SC(=S)N(CCC(=O)Nc3ccc(O)cc3)C2=O)cc(OC)c1OC | 1 | 9 | 16 | -7 | 92* | 4 | 15 | ·
CN1CCN(c2ccccc2NC(=O)c2ccc(-c3ccc(Cl)c(Cl)c3)o2)CC1 | 6 | 31 | 90* | 0 | 58* | 30 | 23 | ·
CC1=C(C(=O)OC2CCCCCCC2)C(c2cc3c(cc2Br)OCO3)CC(=O)N1 (stereo not drawn) | 1 | 43 | 118* | 10 | 78* | 16 | 28 | ·
CC(C)c1ccc(/C=N/Nc2cc(N3CCOCC3)nc(N3CCOCC3)n2)cc1 | 0 | · | 28 | 2 | 13 | -2 | · | ·
CCOC(=O)CNC(=O)CSc1nnc(NC(=O)c2ccc(C)cc2)s1 | -6 | 6 | 2 | -8 | 54* | 0 | 41* | 68*
CCCn1c(NC(=O)CCS(=O)(=O)c2ccc(C)cc2)nc2ccccc21 | -1 | 13 | 2 | -1 | 9 | -5 | · | ·
O=C(/C=C/c1ccco1)NCCc1ccccc1 | 3 | -19 | · | 4 | -31 | -6 | · | ·
COc1ccc(-c2oc3ccc(-c4ccc(OC)nc4)cc3c2C#CC2(O)CCCCC2)cc1 | 0 | 44 | · | 0 | 64* | 14 | 31 | ·
O=C(O)CCC(=O)Nc1ccc(-n2ccc(C(F)(F)F)n2)cc1 | -1 | 15 | -2 | 0 | 11 | -3 | · | ·
CCOC(=O)/C=c1\s/c(=C\c2ccccc2C)c(=O)n1CC(=O)NCc1ccc2c(c1)OCO2 | 2 | 9 | 45 | 12 | 92* | 9 | 67* | 44*
COc1ccccc1C(C[N+](=O)[O-])c1c(N)n(C)c(=O)n(C)c1=O (stereo not drawn) | 29 | -5 | 55 | -7 | 55* | 39 | 57* | 49*
OC(c1cc(C(F)(F)F)nc2c(C(F)(F)F)cccc12)C1CCCCN1 (stereo not drawn) | 10 | · | 72 | 14 | 100* | 45 | 89* | 36
CCCN(CC(=O)Nc1cc(Cl)cc(Cl)c1)CC(=O)Nc1ccc(F)c(F)c1F | 3 | 82* | · | -2 | 52* | -9 | 15 | ·
COc1ccc2c(c1)c(C(C)=O)c(C)n2-c1ccccc1OC | -2 | 3 | 3 | -3 | -7 | -11 | · | ·
Cc1cc(C(F)(F)F)c2c(=O)[nH]c(=O)n(Cc3ccccc3)c2n1 | 1 | -4 | 3 | 2 | 14 | -6 | · | ·
SMILES | CHOP UPR activ | SKKanGAS inh | CSC inhib | UPR XBP1 act | Mdm2-MdmX inh | Beta apoptosis | Mdm2-MdmX conf | Full FLuc ctr
O=C(CSc1nc2cc([N+](=O)[O-])ccc2n1-c1ccccc1)NCc1ccc2c(c1)OCO2 | 3 | -4 | -2 | 0 | 56* | 4 | 22 | ·
O=C(Cc1n[nH]c(=O)c2ccccc12)OCC(=O)c1ccc2c(c1)OCCO2 | 1 | 3 | 64 | 0 | 55* | 13 | 68* | 94*
Cn1c(CNc2ccc(F)cc2)nc2ccccc21 | 2 | -2 | 10 | -4 | -91 | 5 | · | ·
COC(=O)c1sccc1NS(=O)(=O)c1ccccc1 | 2 | 6 | -2 | -4 | 23 | 1 | · | ·
OCc1ccccc1CN1CCCCCC1 | 0 | -3 | -1 | 0 | 14 | -2 | · | ·
Cc1ccc(-n2c(=O)[nH]c3cc(C(=O)NC4CCN(Cc5ccccc5)CC4)ccc3c2=O)cc1 | 1 | -2 | -9 | -1 | 87* | 2 | 26 | ·
COc1ccc(S(=O)(=O)N2CCOC2CNC(=O)C(=O)NCCCN2CCOCC2)cc1OC (stereo not drawn) | 0 | -2 | 2 | -3 | 5 | 2 | · | ·
CCC(NC(=O)Nc1nnc(C(F)(F)F)s1)(C(F)(F)F)C(F)(F)F | 9 | 118* | -17 | -1 | 91* | 124* | 90* | 26
COc1ccc(-c2nc(N)nc(C)c2Oc2ccccc2Br)c(O)c1 | 0 | · | 83* | -3 | 67* | -11 | 65* | 53*
COc1ccc(CN2C(=O)c3cccnc3C2=O)cc1S(=O)(=O)NC1CCCCC1 | -1 | -1 | 4 | -4 | 16 | 2 | · | ·
O=C(Nc1ccc(Cl)cc1)c1nc[nH]c1C(=O)NCCCCNC(=O)c1[nH]cnc1C(=O)Nc1ccc(Cl)cc1 | 18 | · | 68 | 16 | 99* | 7 | 73* | 69*
CC(C)c1nc(SCC(=O)NC2CCCC2)c2c(=O)n(C)c(=O)n(C)c2n1 | -2 | 8 | -5 | -2 | -30 | 2 | · | ·
Cc1ccc(OCC(O)Cn2c(=N)n(CCN3CCCCC3)c3ccccc32)cc1 (stereo not drawn) | -2 | -12 | 23 | -1 | 69* | 28 | 58* | 47*
Cc1nnc(NC(=O)c2nc(S(=O)(=O)Cc3ccccc3C)ncc2Cl)s1 | 26 | 8 | 85* | -8 | 95* | -38 | 71* | 52*
CN(C)c1cc(Nc2ccc(O)cc2)c([N+](=O)[O-])c2nonc12 | 0 | -1 | 11 | 6 | -3 | -3 | · | ·
CCN=C1S/C(=C/c2ccc(-c3ccc(Cl)cc3C(=O)O)o2)C(=O)N1CC | -1 | 24 | -1 | 4 | 5 | -11 | · | ·
COc1ccc(C(=O)Nc2ccc(N3CCCCCC3)cc2)cc1S(=O)(=O)N1CCOCC1 | 3 | · | 15 | -1 | 7 | 9 | · | ·

Screening data (PubChem BioAssay)
